Measured values: ChEMBL document CHEMBL1828575, “Design, synthesis and antiproliferative activities of biarylolefins based on polyhydroxylated and carbohydrate scaffolds” (Eur J Med Chem, 2011)
Calls of active or inactive are those of the source. The calls are words filed in the database; no cut-off is given here.

Tests used:
[1] = test system: PC-3; assay: Cytotoxicity against human PC3 cells at 10^-6 M after 72 hrs by MTS assay; assay type: functional; settings: PC-3, 72 h, read-out: GI
Procedure, shortened: (§1)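 Preliminary screen at 10^-5 and 10^-6 M. Cells were grown in RPMI with 10% fetal calf serum plus penicillin, streptomycin and fungizone under 5% CO₂, plated in 96-well plates, and dosed 24 h later from DMSO stocks (1% DMSO final, same in controls). After 72 h, MTS was added for 3 h at 37 °C and absorbance read at 490 nm. Inhibition was calculated as (1 − OD treated/OD control) × 100, in triplicate.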

[2] = test system: SF-268; assay: Cytotoxicity against human SF268 cells at 10^-6 M after 72 hrs by MTS assay; assay type: functional; settings: SF-268, 72 h, read-out: GI; procedure, shortened: as §1
[3] = test system: SK-OV-3; assay: Cytotoxicity against human SKOV3 cells at 10^-6 M after 72 hrs by MTS assay; assay type: functional; settings: SK-OV-3, 72 h, read-out: GI; procedure, shortened: as §1
[4] = test system: OVCAR-8; assay: Cytotoxicity against human OVCAR8 cells at 10^-6 M after 72 hrs by MTS assay; assay type: functional; settings: OVCAR-8, 72 h, read-out: GI; procedure, shortened: as §1
[5] = test system: MIA PaCa-2; assay: Cytotoxicity against human MIAPaCa2 cells at 10^-6 M after 72 hrs by MTS assay; assay type: functional; settings: MIA PaCa-2, 72 h, read-out: GI
[6] = test system: HL-60; assay: Cytotoxicity against human HL60 cells at 10^-6 M after 72 hrs by MTS assay; assay type: functional; settings: HL-60, 72 h, read-out: GI
Procedure, shortened: (§2)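 Cells grown in RPMI with 10% fetal calf serum, penicillin, streptomycin and fungizone under 5% CO₂. Plated in 96-well plates and dosed 24 h later with compound in DMSO (1% final DMSO; controls got DMSO alone). After 72 h, MTS was added for 3 h at 37 °C and A490 read. Inhibition = (1 − OD treated/OD control) × 100, in triplicate.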

[7] = Cytotoxicity against human HL60R cells at 10^-6 M after 72 hrs by MTS assay; assay type: functional; settings: read-out: GI; procedure, shortened: as §2
[8] = test system: K562; assay: Cytotoxicity against human K562 cells at 10^-6 M after 72 hrs by MTS assay; assay type: functional; settings: K562, 72 h, read-out: GI; procedure, shortened: as §2
[9] = test system: HCT-116; assay: Cytotoxicity against human HCT116 cells at 10^-5 M after 72 hrs by MTS assay; assay type: functional; settings: HCT-116, 72 h, read-out: GI; procedure, shortened: as §2
[10] = test system: HT-29; assay: Cytotoxicity against human HT-29 cells at 10^-5 M after 72 hrs by MTS assay; assay type: functional; settings: HT-29, 72 h, read-out: GI; procedure, shortened: as §2
[11] = test system: HCT-15; assay: Cytotoxicity against human HCT15 cells at 10^-5 M after 72 hrs by MTS assay; assay type: functional; settings: HCT-15, 72 h, read-out: GI; procedure, shortened: as §2
[12] = test system: MCF7; assay: Cytotoxicity against human MCF7 cells at 10^-5 M after 72 hrs by MTS assay; assay type: functional; settings: MCF7, 72 h, read-out: GI
[13] = Cytotoxicity against human MDA231 cells at 10^-5 M after 72 hrs by MTS assay; assay type: functional; settings: MDA-MB-231, 72 h, read-out: GI; procedure, shortened: as §1
[14] = test system: A549; assay: Cytotoxicity against human A549 cells at 10^-5 M after 72 hrs by MTS assay; assay type: functional; settings: A549, 72 h, read-out: GI; procedure, shortened: as §2
[15] = test system: PC-3; assay: Cytotoxicity against human PC3 cells at 10^-5 M after 72 hrs by MTS assay; assay type: functional; settings: PC-3, 72 h, read-out: GI; procedure, shortened: as §1
[16] = test system: SF-268; assay: Cytotoxicity against human SF268 cells at 10^-5 M after 72 hrs by MTS assay; assay type: functional; settings: SF-268, 72 h, read-out: GI; procedure, shortened: as §1
[17] = test system: SK-OV-3; assay: Cytotoxicity against human SKOV3 cells at 10^-5 M after 72 hrs by MTS assay; assay type: functional; settings: SK-OV-3, 72 h, read-out: GI; procedure, shortened: as §1
[18] = test system: OVCAR-8; assay: Cytotoxicity against human OVCAR8 cells at 10^-5 M after 72 hrs by MTS assay; assay type: functional; settings: OVCAR-8, 72 h, read-out: GI; procedure, shortened: as §1
[19] = test system: MIA PaCa-2; assay: Cytotoxicity against human MIAPaCa2 cells at 10^-5 M after 72 hrs by MTS assay; assay type: functional; settings: MIA PaCa-2, 72 h, read-out: GI
[20] = test system: HL-60; assay: Cytotoxicity against human HL60 cells at 10^-5 M after 72 hrs by MTS assay; assay type: functional; settings: HL-60, 72 h, read-out: GI; procedure, shortened: as §2
[21] = Cytotoxicity against human HL60R cells at 10^-5 M after 72 hrs by MTS assay; assay type: functional, HL-60; settings: read-out: GI; procedure, shortened: as §2
[22] = test system: K562; assay: Cytotoxicity against human K562 cells at 10^-5 M after 72 hrs by MTS assay; assay type: functional; settings: K562, 72 h, read-out: GI; procedure, shortened: as §2
[23] = test system: HCT-15; assay: Antiproliferative activity against human HCT15 cells after 72 hrs by MTS assay; assay type: functional, cell-based; settings: HCT-15, 72 h
Procedure, shortened: (§3)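 Cell lines grown in RPMI with 10% fetal calf serum plus penicillin, streptomycin and fungizone under 5% CO2. Compounds in DMSO (1% final; controls got DMSO alone) were added 24 h after plating. After 72 h exposure, MTS was added for 3 h at 37 °C and A490 read. Inhibition = (1 − OD treated/OD control)×100, in triplicate. IC50s came from separate duplicate dose-response experiments.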

[24] = Antiproliferative activity against human MDA231 cells after 72 hrs by MTS assay; assay type: functional, cell-based; settings: MDA-MB-231, 72 h; procedure, shortened: as §3
[25] = test system: PC-3; assay: Antiproliferative activity against human PC3 cells after 72 hrs by MTS assay; assay type: functional, cell-based; settings: PC-3, 72 h; procedure, shortened: as §3
[26] = test system: SF-268; assay: Antiproliferative activity against human SF268 cells after 72 hrs by MTS assay; assay type: functional, cell-based; settings: SF-268, 72 h; procedure, shortened: as §3
[27] = test system: SK-OV-3; assay: Antiproliferative activity against human SKOV3 cells after 72 hrs by MTS assay; assay type: functional, cell-based; settings: SK-OV-3, 72 h; procedure, shortened: as §3
[28] = test system: OVCAR-8; assay: Antiproliferative activity against human OVCAR8 cells after 72 hrs by MTS assay; assay type: functional, cell-based; settings: OVCAR-8, 72 h; procedure, shortened: as §3
[29] = test system: HL-60; assay: Antiproliferative activity against human HL60 cells after 72 hrs by MTS assay; assay type: functional, cell-based; settings: HL-60, 72 h; procedure, shortened: as §3
[30] = Antiproliferative activity against human HL60R cells after 72 hrs by MTS assay; assay type: functional, cell-based
[31] = test system: K562; assay: Antiproliferative activity against human K562 cells after 72 hrs by MTS assay; assay type: functional, cell-based; settings: K562, 72 h; procedure, shortened: as §3
[32] = species: Ovis aries; assay: Inhibition of sheep brain tubulin polymerization at 10 uM
Procedure, shortened: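 Microtubule protein from sheep brain, purified by two assembly/disassembly cycles (37 °C/0 °C), in 100 mM MES pH 6.6, 1 mM EGTA, 0.5 mM MgCl₂. Compounds in DMSO were tested at a single concentration, with incubation at 37 °C for 10 min and then 0 °C for 5 min before measuring assembly rate, following a modified Guénard protocol.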

[33] = test system: HCT-116; assay: Cytotoxicity against human HCT116 cells at 10^-6 M after 72 hrs by MTS assay; assay type: functional; settings: HCT-116, 72 h, read-out: GI; procedure, shortened: as §2
[34] = test system: HT-29; assay: Cytotoxicity against human HT-29 cells at 10^-6 M after 72 hrs by MTS assay; assay type: functional; settings: HT-29, 72 h, read-out: GI; procedure, shortened: as §2
[35] = test system: HCT-15; assay: Cytotoxicity against human HCT15 cells at 10^-6 M after 72 hrs by MTS assay; assay type: functional; settings: HCT-15, 72 h, read-out: GI; procedure, shortened: as §2
[36] = test system: MCF7; assay: Cytotoxicity against human MCF7 cells at 10^-6 M after 72 hrs by MTS assay; assay type: functional; settings: MCF7, 72 h, read-out: GI
[37] = Cytotoxicity against human MDA231 cells at 10^-6 M after 72 hrs by MTS assay; assay type: functional; settings: MDA-MB-231, 72 h, read-out: GI; procedure, shortened: as §1
[38] = test system: A549; assay: Cytotoxicity against human A549 cells at 10^-6 M after 72 hrs by MTS assay; assay type: functional; settings: A549, 72 h, read-out: GI; procedure, shortened: as §2

SMILES | inhibition of growth at 1 µM [1] | inhibition of growth at 1 µM [2] | inhibition of growth at 1 µM [3] | inhibition of growth at 1 µM [4] | inhibition of growth at 1 µM [5] | inhibition of growth at 1 µM [6] | inhibition of growth at 1 µM [7] | inhibition of growth at 1 µM [8] | inhibition of growth at 10 µM [9] | inhibition of growth at 10 µM [10] | inhibition of growth at 10 µM [11] | inhibition of growth at 10 µM [12] | inhibition of growth at 10 µM [13] | inhibition of growth at 10 µM [14] | inhibition of growth at 10 µM [15] | inhibition of growth at 10 µM [16] | inhibition of growth at 10 µM [17] | inhibition of growth at 10 µM [18] | inhibition of growth at 10 µM [19] | inhibition of growth at 10 µM [20] | also measured
COc1ccc(C(=C(COC(C)=O)COC(C)=O)c2cc(OC)c(OC)c(OC)c2)cc1O | 14% | 16% | 71% | 0% | 0% | 15% | 1% | 25% | 59% | 63% | 77% | 34% | 75% | 67% | 78% | 71% | 84% | 94% | 51% | 74% | inhibition of growth at 10 µM [21]: 90%; inhibition of growth at 10 µM [22]: 78%; IC50 [23]: 680 nM; IC50 [24]: 1030 nM; IC50 [25]: 270 nM; IC50 [26]: 970 nM; IC50 [27]: 70 nM; IC50 [28]: 1900 nM; IC50 [29]: 680 nM; IC50 [30]: 2720 nM; IC50 [31]: 180 nM; tubulin polymerization inhibition call (active/not active) [32]: inactive; inhibition of growth at 1 µM [33]: 0%; inhibition of growth at 1 µM [34]: 0%; inhibition of growth at 1 µM [35]: 18%; inhibition of growth at 1 µM [36]: 5%; inhibition of growth at 1 µM [37]: 0%; inhibition of growth at 1 µM [38]: 1%
COc1cc(C(=C(CO)CO)c2ccc3ccccc3c2)cc(OC)c1OC | 10% | 14% | 5% | 0% | 0% | 17% | 11% | 24% | 68% | 71% | 82% | 51% | 88% | 67% | 75% | 85% | 64% | 67% | 54% | 75% | inhibition of growth at 10 µM [21]: 89%; inhibition of growth at 10 µM [22]: 83%; IC50 [23]: 390 nM; IC50 [24]: 810 nM; IC50 [25]: 760 nM; IC50 [26]: 1250 nM; IC50 [27]: 6840 nM; IC50 [28]: 4470 nM; IC50 [29]: 780 nM; IC50 [30]: 1680 nM; IC50 [31]: 170 nM; tubulin polymerization inhibition call (active/not active) [32]: inactive; inhibition of growth at 1 µM [33]: 0%; inhibition of growth at 1 µM [34]: 0%; inhibition of growth at 1 µM [35]: 19%; inhibition of growth at 1 µM [36]: 8%; inhibition of growth at 1 µM [37]: 5%; inhibition of growth at 1 µM [38]: 3%
